Data from ChEMBL document CHEMBL2176871, “Development of ligands at γ-aminobutyrric acid type A (GABAA) receptor subtype as new agents for pain relief” (Bioorg Med Chem, 2011).
Calls of active or inactive are those of the source.

Legend:
Rattus norvegicus [1] = assay: Toxicity in Sprague-Dawley rat mononeuropathy pain model assessed as effect on contralateral paw pressure at 30 mg/kg, po after 15 mins by paw pressure test; type: organism-based; parameters: dose 30 mg/kg, route oral; settings: in vivo, 0.25 h
Procedure, shortened: (§1)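 Same sciatic-ligation rat model, 14 days after surgery. Threshold measured on the non-operated contralateral hind paw by analgesimeter at 32 g/s; first-struggle endpoint; 250 g cut-off; pretest rats outside 40–75 g rejected. Compound given po in 10 ml/kg; readings at 15, 30 and 45 min.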

Rattus norvegicus [2] = assay: Toxicity in Sprague-Dawley rat mononeuropathy pain model assessed as effect on contralateral paw pressure at 10 mg/kg, po after 30 mins by paw pressure test; type: organism-based; parameters: dose 10 mg/kg, route oral; settings: in vivo, 0.5 h; procedure, shortened: as §1
Mus musculus [3] = assay: Analgesic activity in Swiss albino mouse abdominal constriction model assessed as decrease in number of acetic acid-induced writhing at 10 to 30 mg/kg, po after 30 mins; type: functional, organism-based; settings: Abdomen
Procedure, shortened: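 Male Swiss albino mice (23–30 g). Compounds given po in 1% CMC vehicle 30 min before the test. Acetic acid 0.6% injected i.p. at 10 ml/kg. Stretching movements were counted for 10 min, starting 5 min after the acetic acid injection. 8–15 mice per group.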

Rattus norvegicus [4] = assay: Antinociceptive activity in Sprague-Dawley rat mononeuropathy pain model assessed as increase in injured paw pressure at 10 mg/kg, po after 30 mins by paw pressure test relative to non-treated control; type: functional
Procedure, shortened: (§2)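 Chronic constriction injury: loose ligatures placed on the common sciatic nerve under chloral hydrate; contralateral sham dissection. Tested 14 days after surgery. Paw pressure applied at 32 g/s; threshold taken as the force causing the first struggle; cut-off 250 g; pretest outliers (<40 g or >75 g) excluded. Oral dosing in 10 ml/kg; read at 15, 30 and 45 min; compared with a CMC-treated group.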

Rattus norvegicus [5] = assay: Antinociceptive activity in Sprague-Dawley rat mononeuropathy pain model assessed as increase in injured paw pressure at 30 mg/kg, po after 30 mins by paw pressure test relative to non-treated control; type: functional; procedure, shortened: as §2
Mus musculus [6] = assay: Anticonvulsant activity in Swiss albino mouse […] assessed as protection against intraperitoneally administered pentylenetetrazol-induced seizures at 30 mg/kg, po after 30 mins; type: functional
Procedure, shortened: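 Male Swiss albino mice. Compounds given po and PTZ 90 mg/kg injected 30 min later; PTZ was dissolved in 0.9% NaCl saline. Clonic generalized convulsions were recorded over 30 min. Each value is the mean of 10 mice. The methods give the PTZ route as s.c. and the table footnote gives it as ip.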

Rattus norvegicus [7] = assay: Toxicity in Sprague-Dawley rat mononeuropathy pain model assessed as effect on contralateral paw pressure at 30 mg/kg, po after 30 mins by paw pressure test; type: organism-based; parameters: dose 30 mg/kg, route oral; settings: in vivo, 0.5 h; procedure, shortened: as §1
Mus musculus [8] = assay: Antihyperalgesic activity Swiss albino mouse […] assessed as licking latency time at 30 mg/kg, po after 15 mins by hot plate test (reference value: 17.9 +/- 1.1 secs); type: functional
Procedure, shortened: (§3)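 Hot plate at 52.5 ± 0.1 °C in non-diabetic male Swiss mice. Latency to licking of fore or hind paws was timed before dosing and every 15 min up to 60 min after oral dosing. Mice with pretest latencies below 12 s or above 18 s were excluded. Cut-off was 45 s.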

Mus musculus [9] = assay: Antihyperalgesic activity against streptozotocin-induced hyperalgesia in Swiss albino mouse […] assessed as licking latency time at 30 mg/kg, po after 30 mins by hot plate test (reference value: 9.2 +/- 0.8 secs); type: functional
Mus musculus [10] = assay: Antihyperalgesic activity against streptozotocin-induced hyperalgesia in Swiss albino mouse […] assessed as licking latency time at 30 mg/kg, po after 60 mins by hot plate test (reference value: 9.2 +/- 0.8 secs); type: functional
Rattus norvegicus [11] = assay: Toxicity in Sprague-Dawley rat mononeuropathy pain model assessed as effect on contralateral paw pressure at 60 mg/kg, po after 15 mins by paw pressure test; type: organism-based; parameters: dose 60 mg/kg, route oral; settings: in vivo, 0.25 h; procedure, shortened: as §1
Rattus norvegicus [12] = assay: Toxicity in Sprague-Dawley rat mononeuropathy pain model assessed as effect on contralateral paw pressure at 1 mg/kg, po after 30 mins by paw pressure test; type: organism-based; parameters: dose 1 mg/kg, route oral; settings: in vivo, 0.5 h; procedure, shortened: as §1
Mus musculus [13] = assay: Antihyperalgesic activity against streptozotocin-induced hyperalgesia in Swiss albino mouse […] assessed as licking latency time at 30 mg/kg, po after 15 mins by hot plate test (reference value: 9.2 +/- 0.8 secs); type: functional
Rattus norvegicus [14] = assay: Antinociceptive activity in Sprague-Dawley rat mononeuropathy pain model assessed as increase in injured paw pressure at 60 mg/kg, po after 15 mins by paw pressure test relative to non-treated control; type: functional; procedure, shortened: as §2
Bos taurus = species: Bos taurus; assay: Displacement of [3H]Ro151788 from GABA(A)/BzR in bovine cerebral cortex membrane at 10 uM; type: cell membranes
Procedure, shortened: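 Bovine cerebral cortex membranes in 50 mM Tris-citrate pH 7.4; [3H]flumazenil displacement. Compounds first tested at a fixed 10 µM; Ki determined only when inhibition exceeded 80%, using at least six concentrations. Five experiments run in triplicate; IC50 obtained by iterative curve fitting and converted to Ki with the Cheng–Prusoff equation.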

Mus musculus [15] = assay: Antihyperalgesic activity Swiss albino mouse […] assessed as licking latency time at 30 mg/kg, po after 45 mins by hot plate test (reference value: 17.9 +/- 1.1 secs); type: functional; procedure, shortened: as §3
Mus musculus [16] = assay: Antihyperalgesic activity Swiss albino mouse […] assessed as licking latency time at 30 mg/kg, po after 30 mins by hot plate test (reference value: 17.9 +/- 1.1 secs); type: functional; procedure, shortened: as §3
Mus musculus [17] = assay: Antihyperalgesic activity Swiss albino mouse […] assessed as licking latency time at 30 mg/kg, po after 60 mins by hot plate test (reference value: 17.9 +/- 1.1 secs); type: functional; procedure, shortened: as §3
Rattus norvegicus [18] = assay: Antinociceptive activity in Sprague-Dawley rat mononeuropathy pain model assessed as increase in injured paw pressure at 30 mg/kg, po after 45 mins by paw pressure test relative to non-treated control; type: functional; procedure, shortened: as §2
Rattus norvegicus [19] = assay: Antinociceptive activity in Sprague-Dawley rat mononeuropathy pain model assessed as increase in injured paw pressure at 1 mg/kg, po after 15 mins by paw pressure test relative to non-treated control; type: functional; procedure, shortened: as §2
Rattus norvegicus [20] = assay: Antinociceptive activity in Sprague-Dawley rat mononeuropathy pain model assessed as increase in injured paw pressure at 30 mg/kg, po after 15 mins by paw pressure test relative to non-treated control; type: functional; procedure, shortened: as §2
Rattus norvegicus [21] = assay: Toxicity in Sprague-Dawley rat mononeuropathy pain model assessed as effect on contralateral paw pressure at 10 mg/kg, po after 15 mins by paw pressure test; type: organism-based; parameters: dose 10 mg/kg, route oral; settings: in vivo, 0.25 h; procedure, shortened: as §1
Rattus norvegicus [22] = assay: Toxicity in Sprague-Dawley rat mononeuropathy pain model assessed as effect on contralateral paw pressure at 60 mg/kg, po after 30 mins by paw pressure test; type: organism-based; parameters: dose 60 mg/kg, route oral; settings: in vivo, 0.5 h; procedure, shortened: as §1
Mus musculus [23] = assay: Antihyperalgesic activity against streptozotocin-induced hyperalgesia in Swiss albino mouse […] assessed as licking latency time at 30 mg/kg, po after 45 mins by hot plate test (reference value: 9.2 +/- 0.8 secs); type: functional
Rattus norvegicus [24] = assay: Antinociceptive activity in Sprague-Dawley rat mononeuropathy pain model assessed as increase in injured paw pressure at 1 mg/kg, po after 45 mins by paw pressure test relative to non-treated control; type: functional; procedure, shortened: as §2
Rattus norvegicus [25] = assay: Toxicity in Sprague-Dawley rat mononeuropathy pain model assessed as effect on contralateral paw pressure at 1 mg/kg, po after 15 mins by paw pressure test; type: organism-based; parameters: dose 1 mg/kg, route oral; settings: in vivo, 0.25 h; procedure, shortened: as §1
Rattus norvegicus [26] = assay: Antinociceptive activity in Sprague-Dawley rat mononeuropathy pain model assessed as increase in injured paw pressure at 1 mg/kg, po after 30 mins by paw pressure test relative to non-treated control; type: functional; procedure, shortened: as §2

Cc1cnn2c1n[n+]([O-])c1ccc(OCc3ccccc3)cc12
Activity (Rattus norvegicus [1]): 62.7 g | Activity (Rattus norvegicus [2]): 62.7 g | Activity (Mus musculus [3]): inactive | Activity (Rattus norvegicus [4]): 40.1 g | Activity (Rattus norvegicus [5]): 44.2 g | Activity (Mus musculus [6]): 10% | Activity (Rattus norvegicus [7]): 63.8 g | Time (Mus musculus [8]): 17.2 s | Time (Mus musculus [9]): 17.6 s | Time (Mus musculus [10]): 15.7 s | Activity (Rattus norvegicus [11]): 59.9 g | Activity (Rattus norvegicus [12]): 60.6 g | Time (Mus musculus [13]): 14.9 s | Activity (Rattus norvegicus [14]): 50.1 g | inhibition (Bos taurus): > 80% | Time (Mus musculus [15]): 18.5 s | Time (Mus musculus [16]): 18.1 s | Time (Mus musculus [17]): 17.2 s | Activity (Rattus norvegicus [18]): 35.2 g | Activity (Rattus norvegicus [19]): 32.3 g | Activity (Rattus norvegicus [20]): 52.8 g | Activity (Rattus norvegicus [21]): 60.4 g | Activity (Rattus norvegicus [22]): 60.8 g | Time (Mus musculus [23]): 18.8 s | Activity (Rattus norvegicus [24]): 30.8 g | Activity (Rattus norvegicus [25]): 57.3 g | Activity (Rattus norvegicus [26]): 34.5 g
